{
  "source": "ChEMBL document CHEMBL1152334",
  "about": "“Quassinoid inhibition of AP-1 function does not correlate with cytotoxicity or protein synthesis inhibition” (J Nat Prod, 2009)",
  "key": {"[1]": {"experiment": "Growth inhibition of human NCI60 cells", "type": "functional", "conditions": "Homo sapiens, NCI60"}, "[2]": {"target": "T1, Inhibitor of nuclear factor kappa-B kinase subunit alpha (Homo sapiens) (UniProt O15111)", "T1 sequence (whole entry)": "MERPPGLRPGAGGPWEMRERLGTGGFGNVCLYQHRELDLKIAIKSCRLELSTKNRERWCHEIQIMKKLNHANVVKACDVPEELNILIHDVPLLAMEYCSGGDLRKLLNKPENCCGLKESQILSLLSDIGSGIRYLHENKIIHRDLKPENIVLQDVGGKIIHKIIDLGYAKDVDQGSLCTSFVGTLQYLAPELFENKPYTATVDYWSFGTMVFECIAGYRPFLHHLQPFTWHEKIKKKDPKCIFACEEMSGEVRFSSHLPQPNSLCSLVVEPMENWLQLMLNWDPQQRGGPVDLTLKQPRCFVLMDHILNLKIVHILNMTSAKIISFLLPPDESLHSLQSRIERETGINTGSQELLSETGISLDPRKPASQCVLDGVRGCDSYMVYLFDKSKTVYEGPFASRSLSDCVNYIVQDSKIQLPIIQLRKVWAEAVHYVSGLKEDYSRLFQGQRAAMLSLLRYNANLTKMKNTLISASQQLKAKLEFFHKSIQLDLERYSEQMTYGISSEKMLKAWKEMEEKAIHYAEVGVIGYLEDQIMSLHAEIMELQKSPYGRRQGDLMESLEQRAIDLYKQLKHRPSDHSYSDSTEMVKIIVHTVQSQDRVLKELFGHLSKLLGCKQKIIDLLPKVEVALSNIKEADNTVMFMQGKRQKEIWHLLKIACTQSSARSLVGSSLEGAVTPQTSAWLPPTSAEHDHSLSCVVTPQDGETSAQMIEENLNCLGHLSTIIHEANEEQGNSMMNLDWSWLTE", "experiment": "Inhibition of TPA-induced IkappaBalpha phosphorylation in HEK293 whole cell extract at 71.3 uM treated 1 hr before TPA stimulation measured after 18 hrs by immunoblot analysis", "type": "cell-based", "how_it_was_run": "(§1)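 HEK293 cells were exposed to compound or DMSO for 1 h, then induced with TPA 10 ng/mL for 18 h. Cells were lysed in RIPA buffer (10 mM Tris-HCl pH 7.5, 1 mM EDTA, 0.1% SDS, 0.1% deoxycholate, protease inhibitor). Whole-cell extracts were immunoblotted for phospho-IκB-α and phospho-Stat3 (Tyr705), with tubulin as loading control.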"}, "HeLa": {"tested_on": "HeLa", "experiment": "Inhibition of protein synthesis in human HeLa cells assessed as [35S]methionine incorporation into protein treated for 45 mins before [35S]methionine addition by Whatman paper analysis", "type": "functional, cell-based"}, "[3]": {"target": "Signal transducer and activator of transcription 3 (Homo sapiens) (UniProt P40763)", "sequence (P40763 whole entry)": "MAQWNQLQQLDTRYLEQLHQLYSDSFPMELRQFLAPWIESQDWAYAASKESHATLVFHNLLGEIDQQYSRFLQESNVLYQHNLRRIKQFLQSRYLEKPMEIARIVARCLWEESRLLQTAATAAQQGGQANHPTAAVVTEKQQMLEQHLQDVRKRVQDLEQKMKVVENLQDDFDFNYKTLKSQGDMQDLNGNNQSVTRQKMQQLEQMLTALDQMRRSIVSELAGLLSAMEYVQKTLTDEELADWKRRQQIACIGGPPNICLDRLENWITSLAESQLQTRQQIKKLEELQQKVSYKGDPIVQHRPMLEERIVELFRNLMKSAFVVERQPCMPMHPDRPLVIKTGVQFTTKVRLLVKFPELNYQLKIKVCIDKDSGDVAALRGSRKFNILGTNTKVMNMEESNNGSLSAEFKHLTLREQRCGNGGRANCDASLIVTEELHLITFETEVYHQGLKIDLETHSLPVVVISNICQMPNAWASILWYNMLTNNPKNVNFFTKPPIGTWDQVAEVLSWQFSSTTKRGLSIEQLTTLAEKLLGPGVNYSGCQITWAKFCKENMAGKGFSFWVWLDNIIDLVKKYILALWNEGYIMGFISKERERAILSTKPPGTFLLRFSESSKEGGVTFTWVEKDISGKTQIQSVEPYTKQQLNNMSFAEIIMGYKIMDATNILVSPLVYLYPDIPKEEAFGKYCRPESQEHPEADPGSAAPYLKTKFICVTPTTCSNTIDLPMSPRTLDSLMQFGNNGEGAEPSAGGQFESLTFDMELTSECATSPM", "experiment": "Inhibition of TPA-induced phosphorylation at Tyr705 of Stat3 in HEK293 whole cell extract at 20.4 uM treated 1 hr before TPA stimulation measured after 18 hrs by immunoblot analysis", "type": "cell-based", "how_it_was_run": "as §1"}, "[4]": {"target": "T1, Inhibitor of nuclear factor kappa-B kinase subunit alpha (Homo sapiens)", "experiment": "Inhibition of TPA-induced IkappaBalpha phosphorylation in HEK293 whole cell extract at 35.5 uM treated 1 hr before TPA stimulation measured after 18 hrs by immunoblot analysis", "how_it_was_run": "as §1"}, "[5]": {"target": "Signal transducer and activator of transcription 3 (Homo sapiens) (UniProt P40763)", "experiment": "Inhibition of TPA-induced phosphorylation at Tyr705 of Stat3 in HEK293 whole cell extract at 15.8 uM treated 1 hr before TPA stimulation measured after 18 hrs by immunoblot analysis", "type": "cell-based", "how_it_was_run": "as §1"}, "[6]": {"target": "Signal transducer and activator of transcription 3 (Homo sapiens) (UniProt P40763)", "experiment": "Inhibition of TPA-induced phosphorylation at Tyr705 of Stat3 in HEK293 whole cell extract at 40.8 uM treated 1 hr before TPA stimulation measured after 18 hrs by immunoblot analysis", "type": "cell-based", "how_it_was_run": "as §1"}, "[7]": {"experiment": "Inhibition of protein synthesis in cell-free extract of mouse Krebs2 cells by SDS-PAGE", "type": "functional"}, "[8]": {"target": "Signal transducer and activator of transcription 3 (Homo sapiens) (UniProt P40763)", "experiment": "Inhibition of TPA-induced phosphorylation at Tyr705 of Stat3 in HEK293 whole cell extract at 71.3 uM treated 1 hr before TPA stimulation measured after 18 hrs by immunoblot analysis", "type": "cell-based", "how_it_was_run": "as §1"}, "HEK293": {"tested_on": "HEK293", "experiment": "Inhibition of TPA-induced NF-kappaB transfected in HEK293 cells treated 1 hr before TPA stimulation measured after 18 hrs by luciferase reporter gene assay", "type": "cell-based", "how_it_was_run": "(§2)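 HEK293 cells were grown in DMEM with 10% FBS at 37 °C and 5% CO2. They were transiently transfected with a luciferase reporter (0.1 µg/well); reporters were AP-1 (four TRE consensus copies from GCN4), NF-κB (five responsive-element copies) or SRE. After 24 h, medium went to DMEM with 0.2% FBS. Cells were pretreated 1 h with compound or DMSO, then given TPA 10 ng/mL for 18 h. Firefly luciferase was read from passive-lysis lysates, TPA alone = 100%, in quadruplicate.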"}, "[9]": {"target": "Signal transducer and activator of transcription 3 (Homo sapiens) (UniProt P40763)", "experiment": "Inhibition of TPA-induced phosphorylation at Tyr705 of Stat3 in HEK293 whole cell extract at 31.6 uM treated 1 hr before TPA stimulation measured after 18 hrs by immunoblot analysis", "type": "cell-based", "how_it_was_run": "as §1"}, "Nucleic Acid": {"tested_on": "Nucleic Acid", "experiment": "Inhibition of TPA-induced SRE transfected in HEK293 cells treated 1 hr before TPA stimulation measured after 18 hrs by luciferase reporter gene assay", "type": "cell-based", "how_it_was_run": "as §2"}, "[10]": {"target": "Signal transducer and activator of transcription 3 (Homo sapiens) (UniProt P40763)", "experiment": "Inhibition of TPA-induced phosphorylation at Tyr705 of Stat3 in HEK293 whole cell extract at 35.5 uM treated 1 hr before TPA stimulation measured after 18 hrs by immunoblot analysis", "how_it_was_run": "as §1"}, "[11]": {"target": "T1, Inhibitor of nuclear factor kappa-B kinase subunit alpha (Homo sapiens)", "experiment": "Inhibition of TPA-induced IkappaBalpha phosphorylation in HEK293 whole cell extract at 40.8 uM treated 1 hr before TPA stimulation measured after 18 hrs by immunoblot analysis", "type": "cell-based", "how_it_was_run": "(§3)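 HEK293 cells grown in DMEM with 10% FBS at 37 °C and 5% CO2. Cells were pretreated with quassinoid or DMSO for 1 h, then stimulated with TPA (10 ng/mL) for 18 h. Whole-cell extracts were made in RIPA buffer (10 mM Tris-HCl pH 7.5, 1 mM EDTA, 0.1% SDS, 0.1% deoxycholate, protease inhibitor). Immunoblots were probed for phospho-IκB-α, with tubulin as loading control.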"}, "[12]": {"target": "T1, Inhibitor of nuclear factor kappa-B kinase subunit alpha (Homo sapiens)", "experiment": "Inhibition of TPA-induced IkappaBalpha phosphorylation in HEK293 whole cell extract at 20.4 uM treated 1 hr before TPA stimulation measured after 18 hrs by immunoblot analysis", "type": "cell-based", "how_it_was_run": "as §3"}, "[13]": {"experiment": "Growth inhibition of human AP-1 beta-lactamase reporter screening assay cells at 1 uM", "conditions": "AP-1 reporter cells"}, "[14]": {"target": "T1, Inhibitor of nuclear factor kappa-B kinase subunit alpha (Homo sapiens)", "experiment": "Inhibition of TPA-induced IkappaBalpha phosphorylation in HEK293 whole cell extract at 31.6 uM treated 1 hr before TPA stimulation measured after 18 hrs by immunoblot analysis", "type": "cell-based", "how_it_was_run": "as §1"}, "[15]": {"target": "T1, Inhibitor of nuclear factor kappa-B kinase subunit alpha (Homo sapiens)", "experiment": "Inhibition of TPA-induced IkappaBalpha phosphorylation in HEK293 whole cell extract at 15.8 uM treated 1 hr before TPA stimulation measured after 18 hrs by immunoblot analysis", "type": "cell-based", "how_it_was_run": "as §1"}},
  "note": "Active and inactive are the calls of the source. No cut-off for these calls is given here.",
  "data": [
    {"molecule": "CC(C)=CC(=O)O[C@@H]1[C@H]2C(C)=C[C@H](O)[C@@H](O)[C@]2(C)[C@H]2[C@]3(O)OC[C@@]24[C@@H]1OC(=O)C[C@H]4[C@@H](C)[C@H]3O", "values": [
      {"measurement": "GI50", "setting": "[1]", "result": 260, "unit": "nM"},
      {"measurement": "inhibition", "setting": "[2]", "result": "Active"},
      {"measurement": "IC50", "setting": "HeLa", "result": 670, "unit": "nM"},
      {"measurement": "inhibition", "setting": "[3]", "result": "inactive"},
      {"measurement": "inhibition", "setting": "[4]", "result": "Active"},
      {"measurement": "inhibition", "setting": "[5]", "result": "inactive"},
      {"measurement": "inhibition", "setting": "[6]", "result": "inactive"},
      {"measurement": "IC50", "setting": "[7]", "result": 910, "unit": "nM"},
      {"measurement": "inhibition", "setting": "[8]", "result": "inactive"},
      {"measurement": "inhibition", "setting": "HEK293", "result": "Dose-dependent effect"},
      {"measurement": "inhibition", "setting": "[9]", "result": "inactive"},
      {"measurement": "inhibition", "setting": "Nucleic Acid", "result": "Dose-dependent effect"},
      {"measurement": "inhibition", "setting": "[10]", "result": "inactive"}
    ]},
    {"molecule": "CC[C@](C)(O)C(=O)O[C@H]1C(=O)O[C@@H]2C[C@H]3C(C)=CC(=O)[C@@H](O)[C@]3(C)[C@H]3[C@@]4(O)OC[C@]32[C@@H]1[C@@H](C)[C@H]4O", "note": "(stereo in doubt; 4)", "values": [
      {"measurement": "inhibition", "setting": "[11]", "result": "Active"},
      {"measurement": "inhibition", "setting": "[3]", "result": "inactive"},
      {"measurement": "inhibition", "setting": "[5]", "result": "inactive"},
      {"measurement": "inhibition", "setting": "[6]", "result": "inactive"},
      {"measurement": "inhibition", "setting": "[12]", "result": "Active"},
      {"measurement": "inhibition", "setting": "[8]", "result": "inactive"},
      {"measurement": "inhibition", "setting": "HEK293", "result": "Dose-dependent effect"},
      {"measurement": "inhibition", "setting": "[9]", "result": "inactive"},
      {"measurement": "inhibition", "setting": "Nucleic Acid", "result": "Dose-dependent effect"},
      {"measurement": "inhibition", "setting": "[10]", "result": "inactive"}
    ]},
    {"molecule": "CCC(C)C(=O)O[C@H]1C(=O)O[C@@H]2C[C@H]3C(C)=CC(=O)[C@@H](O)[C@]3(C)[C@H]3[C@]4(O)OC[C@]32[C@@H]1[C@@H](C)[C@H]4O", "note": "(some centres not stated) [AILANTHINONE]", "values": [
      {"measurement": "GI50", "setting": "[1]", "result": 31000, "unit": "nM"},
      {"measurement": "inhibition at 1 µM", "setting": "[13]", "result": "< 25", "unit": "%"},
      {"measurement": "inhibition", "setting": "[14]", "result": "Active"},
      {"measurement": "IC50", "setting": "HeLa", "result": 3.4, "unit": "nM"},
      {"measurement": "inhibition", "setting": "[3]", "result": "inactive"},
      {"measurement": "inhibition", "setting": "[5]", "result": "inactive"},
      {"measurement": "inhibition", "setting": "[6]", "result": "inactive"},
      {"measurement": "IC50", "setting": "[7]", "result": 420, "unit": "nM"},
      {"measurement": "inhibition", "setting": "[15]", "result": "Active"},
      {"measurement": "inhibition", "setting": "[8]", "result": "inactive"},
      {"measurement": "inhibition", "setting": "HEK293", "result": "Dose-dependent effect"},
      {"measurement": "inhibition", "setting": "[9]", "result": "inactive"},
      {"measurement": "inhibition", "setting": "Nucleic Acid", "result": "Dose-dependent effect"},
      {"measurement": "inhibition", "setting": "[10]", "result": "inactive"}
    ]}
  ]
}
